Bioassay records as filed in PubChem BioAssay.
DENV2 CPE = inhibitors of DENV2 cytopathic effect, primary screen, cell-based, plate reader, single concentration. DENV2-infected cells, cytopathic effect rescue. CPE inhibition, % at 9.99 µM. 1.7% of 350,000 active. AID 651640, 2012; in the data active = CPE inhibition above about 20%, passing the limit was not always enough; inconclusive = no clear call, values can overlap the other calls; tested in BHK-21 cells;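 also: 0% = median of neutral control wells and 100% = median of positive control wells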
Statin myotox sup = suppressors of statin myotoxicity in C2C12 myotubes, primary screen, cell-based, single point, plate reader; C2C12 myotubes + simvastatin, ATP luminescence, 48 h; scaled: DMSO 0, geranylgeraniol control 100; rescue of ATP level, % at 7.49 µM; 0.78% of 330,000 active; AID 602340, 2012;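 active = mean ATP rescue above about 67%, or every replicate alone reaching that limit, limit read from the data, passing the limit was not always enough; inconclusive = no clear call, values can overlap the other calls; inactive = mean under the limit and some replicate under it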;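 also: myotubes were challenged with 10 µM simvastatin during compound exposure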
E-sel inducer = E-selectin induction in HUVECs, primary screen, imaging, HUVEC, immunofluorescence imaging, single point | P16581 | AID 686992, 2013 | 0.37% of 260,000 active | activation, % at 7.58 µM | normalized: neutral wells 0, TNF-alpha wells 100;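 active = mean E-selectin-positive cell signal at least 10% of the positive control, reached in at least 60% of replicates, without over 20% cell loss; inconclusive = no rule given, readout overlaps actives, possibly toxicity-flagged; inactive = the rest, including those meeting only one limit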
Target sequence (P16581 whole entry, looked up): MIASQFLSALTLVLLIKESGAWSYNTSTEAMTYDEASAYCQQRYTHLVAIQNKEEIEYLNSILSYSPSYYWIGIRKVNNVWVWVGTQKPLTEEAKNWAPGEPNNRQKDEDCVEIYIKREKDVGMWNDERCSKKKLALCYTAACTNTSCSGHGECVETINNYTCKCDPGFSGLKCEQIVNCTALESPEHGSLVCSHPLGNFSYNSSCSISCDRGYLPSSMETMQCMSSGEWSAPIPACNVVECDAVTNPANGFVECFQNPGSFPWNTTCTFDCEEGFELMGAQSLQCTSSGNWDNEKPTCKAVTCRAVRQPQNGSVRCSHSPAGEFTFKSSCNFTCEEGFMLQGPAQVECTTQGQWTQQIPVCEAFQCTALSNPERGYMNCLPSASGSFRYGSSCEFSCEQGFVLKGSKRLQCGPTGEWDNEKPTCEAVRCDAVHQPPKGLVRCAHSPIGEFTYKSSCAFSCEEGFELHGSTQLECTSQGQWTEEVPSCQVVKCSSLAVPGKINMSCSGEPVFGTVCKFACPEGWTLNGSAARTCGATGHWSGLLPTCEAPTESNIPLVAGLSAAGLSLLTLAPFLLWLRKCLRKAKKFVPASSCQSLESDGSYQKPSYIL
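Assay system: HUVEC, human umbilical vein endothelial cells / Amount: 3,000 HUVEC/well / Controls: TNF-alpha positive control, DMSO neutral control / Compound dosing: single concentration / Medium: EGM-2 over gelatin coat / Evaluation: percent E-selectin-positive cells / Signal: immunofluorescence imaging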
The depositor's hits bear a star; ? = inconclusive; nt = no result shown; ! = not active in a repeat. A selection: hits, their analogues and other compounds. The true share with any hit is near 2.2%.

SMILES	DENV2 CPE	Statin myotox sup	E-sel inducer
OC[C@@H]1[C@@H](c2ccccc2)C2(CN(CC3CCOCC3)C2)N1Cc1nccs1	51.1*	nt	-0.1
Cc1ccccc1CN1CCN(CC(=O)NC(C)c2ccccc2)CC1 (configuration not stated)	27.2*	24.5	nt
Cc1cc(C)n2c(SCc3c(C)noc3C)nnc2n1	nt	92.5*	nt
O=C(Cc1cccs1)NCCc1ccc(F)cc1	-2.0	-3.2	nt
C[C@H]1CN([C@@H](C)CO)C(=O)c2cc(C#Cc3cccnc3)cnc2O[C@H]1CN(C)C(=O)CC1CC1	-1.8	3.2	0.1
CCC(=O)N1CCC2(CC1)CN(Cc1nccs1)[C@H](CO)c1c2c2ccc(OC)cc2n1C	11.0	nt	-0.4
O=C(C1CCOCC1)N1C[C@@H]2[C@H](c3ccccc31)[C@H](CO)N2C(=O)c1ccccc1	89.0*	9.7	0.8
CO[C@@H]1CC[C@@H]2CCOc3ccc(C#N)cc3C(=O)N(C)C[C@@H](C)C(=O)N(C)C[C@H]1O2	?	10.8	0.0
Cc1ccc(S(=O)(=O)N(C)C[C@H]2Oc3c(NC(=O)Nc4ccccc4)cccc3C(=O)N([C@@H](C)CO)C[C@@H]2C)cc1	-11.6	8.2	0.3
COc1ccc(C(CNC(=O)CCNC(=O)c2ccc(Br)cc2)N2CCOCC2)cc1 (configuration not stated)	38.9*	1.9	0.1
C[C@@H]1CCCCO[C@@H](CN(C)CC2CCCCC2)[C@H](C)CN([C@H](C)CO)C(=O)c2cc(NS(=O)(=O)c3ccc(Cl)cc3)ccc2O1	-22.2	nt	0.0
O=C1[C@@H](Oc2ccccc2)[C@@H](c2ccncc2)N1c1ccccc1	47.3*	7.5	nt
CO[C@H]1CN(C)C(=O)c2cc(NS(=O)(=O)c3cn(C)cn3)ccc2OC[C@@H](C)N(Cc2cccc(F)c2)C[C@H]1C	-4.2	1.4	-0.3
CCCC(=O)N1CC2(CN(C)C2)c2c(n(C)c3cc(OC)ccc23)[C@@H]1CO	-1.9	nt	-0.2
Cc1noc(C)c1NC(=O)N[C@@H]1CC[C@@H](CCNC(=O)C2CC2)O[C@H]1CO	1.0	-0.7	-0.1
CO[C@H](CN(C)C(=O)C1CCOCC1)[C@@H](C)CN(C(=O)Nc1ccc(F)cc1)[C@@H](C)CO	-1.6	-5.7	-0.1
Cc1noc(C)c1NC(=O)Nc1ccc2c(c1)C(=O)N([C@H](C)CO)C[C@H](C)[C@H](CN(C)CC1CCCCC1)O2	-4.2	-1.4	3.1
CN(C)C(=O)c1cccc(-c2ccc(C3[C@H]4CNC[C@@H]3N4Cc3cc(F)ccc3F)cc2)c1 (some centres not stated)	81.5*!	nt	0.3
COc1cc(CN2CC3(CCN(C(=O)c4cccnc4)CC3)c3c([nH]c4cc(OC)ccc34)[C@@H]2CO)cc(OC)c1	?	nt	-0.1
C[C@@H]1CN([C@@H](C)CO)C(=O)c2cc(Br)cnc2O[C@@H]1CN(C)C(=O)Nc1ccccc1	2.1	28.2	-0.1
O=C(c1cccc(Cl)c1)N1CCC2(CC1)NCCc1[nH]cnc12	27.1*	-21.1	nt
O=C(CSc1nnc(-c2cccs2)n1-c1ccccc1)Nc1ccccc1	nt	-16.9	nt
O=C(CC(F)(F)F)N1C[C@H]2[C@@H](c3ccccc31)[C@@H](CO)N2C(=O)C1CCCCC1	12.9	-2.8	1.1
O=C(NCC(c1ccco1)N1CCN(c2ccccc2)CC1)C1CCCCC1 (configuration not stated)	72.0*	0.2	-0.1
O=C(C1CC1)N1C[C@@H]2N[C@H](C1)C2c1ccc(-c2cccc(F)c2)cc1 (some centres not stated)	59.1*!	nt	0.2
SMILES	DENV2 CPE	Statin myotox sup	E-sel inducer
C[C@H](O)C#Cc1cnc2c(c1)C(=O)N([C@H](C)CO)C[C@@H](C)[C@@H](CN(C)C(=O)c1ccccc1)O2	?	0.7	0.2
C[C@H](CO)N1C[C@H](C)[C@H](CN(C)CC2CCCC2)OCc2cnnn2CCCC1=O	1.2	13.8	-0.1
CCCCOc1ccc(C(=O)NN2CCOCC2)cc1	8.9	nt	nt
C[C@@H]1CCCCO[C@H](CN(C)Cc2ccc(C(=O)O)cc2)[C@H](C)CN([C@H](C)CO)C(=O)c2cc(NC(=O)c3ccncc3)ccc2O1	42.0*	nt	-0.2
C[C@H]1CCCCO[C@@H](CN(C)Cc2ccncc2)[C@@H](C)CN([C@@H](C)CO)C(=O)c2cc(NC(=O)c3ccccc3)ccc2O1	-0.9	-9.8	0.0
CC(C)NC(=O)N1[C@H](CO)[C@@H](c2ccccc2)[C@H]1CN(C)C(=O)c1cccnc1	-12.4	12.7	-0.3
C[C@@H]1CN([C@@H](C)CO)C(=O)c2cccc(NS(=O)(=O)c3ccccc3)c2O[C@@H]1CN(C)S(C)(=O)=O	-3.9	20.8	0.1
CN(Cc1ccon1)C(=O)CCc1nnc(CCCCc2ccccc2)o1	2.5	1.2	nt
COc1ccc(S(=O)(=O)Nc2ccc3c(c2)C(=O)N([C@H](C)CO)C[C@H](C)[C@H](CN(C)S(=O)(=O)c2ccc(F)cc2)OCCCC[C@H](C)O3)cc1	-2.0	107.4*	-0.1
C[C@@H]1CCCCO[C@@H](CN(C)S(=O)(=O)c2cccs2)[C@@H](C)CN([C@H](C)CO)C(=O)c2cc(N(C)C)ccc2O1	5.4	3.4	-0.2
C[C@@H]1CN([C@@H](C)CO)C(=O)c2cc(NC(=O)CCN3CCOCC3)ccc2O[C@H]1CN(C)Cc1ccc(-c2ccccc2)cc1	-1.0	-1.8	-0.1
N#Cc1cc([N+](=O)[O-])ccc1N1CCN(c2ccccc2O)CC1	nt	nt	1.2
O=C(c1ccccc1)N1CC[C@@H]2[C@H]1c1cc(C#Cc3cccc(F)c3)ccc1N[C@@H]2CO	42.6*	-9.5	1.1
O=C(Cn1cnc2c(OCc3ccccc3)ncnc21)NCC1CCCO1 (configuration not stated)	3.1	-7.5	-0.1
O=C(Nc1cccc(Cl)c1)N1C[C@H]2[C@@H](c3ccccc31)[C@@H](CO)N2C(=O)C1CC1	6.5	-6.8	0.0
O=C(N[C@H]1C=C[C@H](CC(=O)N2CCc3ccccc3C2)O[C@@H]1CO)C1CCC1	-4.3	-1.3	0.0
CN(C)CC(=O)N[C@@H]1CC[C@@H](CCNC(=O)Nc2ccc(C(F)(F)F)cc2)O[C@H]1CO	4.2	-10.4	-0.3
